Data as given in ChEMBL document CHEMBL3352557, “Design, synthesis and antimycobacterial activity of various 3-(4-(substitutedsulfonyl)piperazin-1-yl)benzo[d]isoxazole derivatives” (Eur J Med Chem, 2014).
≈ marks a conversion by molar mass, not a printed value.

Key:
[1] = tested on: RAW264.7; test: Cytotoxicity against mouse RAW264.7 cells assessed as inhibition of cell growth after 72 hrs by MTT assay; assay type: cell-based; details: RAW264.7, 72 h
Outline: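 Mouse macrophage RAW 264.7 cells exposed to compound for 72 h. Viability was read as cellular conversion of MTT to formazan using a non-radioactive cell proliferation kit, and IC50 was taken from this.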

[2] = Cytotoxicity against mouse RAW264.7 cells assessed as inhibition of cell growth at 50 ug/mL after 72 hrs by MTT assay; assay type: cell-based; details: read-out: GI
Outline: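 RAW 264.7 mouse macrophage line treated at 50 µg/mL for 72 h. Viability was scored by cellular reduction of MTT to a formazan product in a non-radioactive cell proliferation assay.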

[3] = tested on: Mycobacterium tuberculosis; test: Antimycobacterial activity against Mycobacterium tuberculosis H37Rv ATCC 27294 after 7 days by MABA method; assay type: functional; details: H37Rv ATCC 27294, 168 h
Outline: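 Two-fold serial dilutions in Middlebrook 7H9GC medium, final 50 to 0.78 µg/mL (DMSO stocks), inoculum 2 × 10^5 CFU/mL. Incubated at 37 °C for 7 days, then 10% Tween 80 and Alamar Blue added and incubated 24 h at 37 °C. Blue read as no growth, pink as growth. MIC is the lowest concentration preventing the blue-to-pink change. Isoniazid and rifampin served as positive controls.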

[4] = Selectivity index, ratio of IC50 for mouse RAW264.7 cells to MIC for Mycobacterium tuberculosis H37Rv ATCC 27294; assay type: toxicity; details: read-out: Selectivity Index
[5] = tested on: Mycobacterium tuberculosis; test: Antimycobacterial activity against Mycobacterium tuberculosis H37Rv ATCC 27294 assessed as inhibition of cell growth at 3.125 ug/mL after 7 days by MABA method; assay type: functional; details: H37Rv ATCC 27294, 168 h, read-out: GI
[6] = tested on: Mycobacterium tuberculosis; test: Antimycobacterial activity against Mycobacterium tuberculosis H37Rv ATCC 27294 assessed as inhibition of cell growth at 6.25 ug/mL after 7 days by MABA method; assay type: functional; details: H37Rv ATCC 27294, 168 h, read-out: GI

Row | SMILES | MIC [3] | further results
1 | c1ccc2c(N3CCNCC3)noc2c1 | 6.25 µg/mL (≈ 30.8 µM) | IC50 [1]: 67.9 µg/mL (≈ 334 µM); inhibition at 72 h, 50 ug/mL [2]: 36.8%; selectivity ratio [4]: 10.8
2 | Clc1cccc2onc(N3CCNCC3)c12 | 25 µg/mL (≈ 105 µM) | –
3 | Clc1ccc2c(N3CCNCC3)noc2c1 | 12.5 µg/mL (≈ 52.6 µM) | IC50 [1]: 104 µg/mL (≈ 436 µM); inhibition at 72 h, 50 ug/mL [2]: 24.1%; selectivity ratio [4]: 8.29
4 | Clc1cccc2c(N3CCNCC3)noc12 | 25 µg/mL (≈ 105 µM) | –
5 | CS(=O)(=O)N1CCN(c2noc3ccccc23)CC1 | 12.5 µg/mL (≈ 44.4 µM) | IC50 [1]: 88 µg/mL (≈ 313 µM); inhibition at 72 h, 50 ug/mL [2]: 28.4%; selectivity ratio [4]: 7.03
6 | O=S(=O)(c1ccccc1)N1CCN(c2noc3ccccc23)CC1 | 3.12 µg/mL (≈ 9.09 µM) | IC50 [1]: 430 µg/mL (≈ 1250 µM); inhibition at 72 h, 50 ug/mL [2]: 5.82%; inhibition of growth at 3.125 µg/mL [5]: 99%; selectivity ratio [4]: 137
7 | Cc1ccc(S(=O)(=O)N2CCN(c3noc4ccccc34)CC2)cc1 | 50 µg/mL (≈ 140 µM) | –
8 | O=S(=O)(c1ccc(OC(F)(F)F)cc1)N1CCN(c2noc3ccccc23)CC1 | > 50 µg/mL | –
9 | O=[N+]([O-])c1ccc(S(=O)(=O)N2CCN(c3noc4ccccc34)CC2)cc1 | > 50 µg/mL | –
10 | O=S(=O)(c1ccc(Br)cc1)N1CCN(c2noc3ccccc23)CC1 | 50 µg/mL (≈ 118 µM) | –
11 | CS(=O)(=O)N1CCN(c2noc3cccc(Cl)c23)CC1 | > 50 µg/mL | –
12 | O=S(=O)(c1ccccc1)N1CCN(c2noc3cccc(Cl)c23)CC1 | 25 µg/mL (≈ 66.2 µM) | –
13 | Cc1ccc(S(=O)(=O)N2CCN(c3noc4cccc(Cl)c34)CC2)cc1 | 6.25 µg/mL (≈ 15.9 µM) | IC50 [1]: 116 µg/mL (≈ 295 µM); inhibition of growth at 6.25 µg/mL [6]: 99%; inhibition at 72 h, 50 ug/mL [2]: 21.6%; selectivity ratio [4]: 18.5
14 | O=S(=O)(c1ccc(OC(F)(F)F)cc1)N1CCN(c2noc3cccc(Cl)c23)CC1 | 12.5 µg/mL (≈ 27.1 µM) | IC50 [1]: 59.3 µg/mL (≈ 128 µM); inhibition at 72 h, 50 ug/mL [2]: 42.2%; selectivity ratio [4]: 4.74
15 | O=[N+]([O-])c1ccc(S(=O)(=O)N2CCN(c3noc4cccc(Cl)c34)CC2)cc1 | 50 µg/mL (≈ 118 µM) | –
16 | O=S(=O)(c1ccc(Br)cc1)N1CCN(c2noc3cccc(Cl)c23)CC1 | 50 µg/mL (≈ 109 µM) | –
17 | CS(=O)(=O)N1CCN(c2noc3cc(Cl)ccc23)CC1 | > 50 µg/mL | –
18 | O=S(=O)(c1ccccc1)N1CCN(c2noc3cc(Cl)ccc23)CC1 | 25 µg/mL (≈ 66.2 µM) | –
19 | Cc1ccc(S(=O)(=O)N2CCN(c3noc4cc(Cl)ccc34)CC2)cc1 | > 50 µg/mL | –
20 | O=S(=O)(c1ccc(OC(F)(F)F)cc1)N1CCN(c2noc3cc(Cl)ccc23)CC1 | 12.5 µg/mL (≈ 27.1 µM) | IC50 [1]: 138 µg/mL (≈ 299 µM); inhibition at 72 h, 50 ug/mL [2]: 18.1%; selectivity ratio [4]: 11
21 | O=[N+]([O-])c1ccc(S(=O)(=O)N2CCN(c3noc4cc(Cl)ccc34)CC2)cc1 | 25 µg/mL (≈ 59.1 µM) | –
22 | O=S(=O)(c1ccc(Br)cc1)N1CCN(c2noc3cc(Cl)ccc23)CC1 | > 50 µg/mL | –
23 | CS(=O)(=O)N1CCN(c2noc3c(Cl)cccc23)CC1 | 25 µg/mL (≈ 79.2 µM) | –
24 | O=S(=O)(c1ccccc1)N1CCN(c2noc3c(Cl)cccc23)CC1 | 25 µg/mL (≈ 66.2 µM) | –
25 | Cc1ccc(S(=O)(=O)N2CCN(c3noc4c(Cl)cccc34)CC2)cc1 | > 50 µg/mL | –
26 | O=S(=O)(c1ccc(OC(F)(F)F)cc1)N1CCN(c2noc3c(Cl)cccc23)CC1 | > 50 µg/mL | –
27 | O=[N+]([O-])c1ccc(S(=O)(=O)N2CCN(c3noc4c(Cl)cccc34)CC2)cc1 | 50 µg/mL (≈ 118 µM) | –
28 | O=S(=O)(c1ccc(Br)cc1)N1CCN(c2noc3c(Cl)cccc23)CC1 | 25 µg/mL (≈ 54.7 µM) | –
29 | NNC(=O)c1ccncc1 [ISONIAZID] | 0.36 µg/mL (≈ 2.63 µM) | –
30 | CO[C@H]1/C=C/O[C@@]2(C)Oc3c(C)c(O)c4c(O)c(c(/C=N/N5CCN(C)CC5)c(O)c4c3C2=O)NC(=O)/C(C)=C\C=C\[C@H](C)[C@H](O)[C@@H](C)[C@@H](O)[C@@H](C)[C@H](OC(C)=O)[C@@H]1C [RIFAMPIN] | 1 µg/mL (≈ 1.22 µM) | –
